An excerpt weighted towards active compounds, which were near 0.79% of everything screened.
mIAP block: blocks mouse intestinal alkaline phosphatase; 0.2% of 330,000 active; purified mouse IAP, CDP-Star luminescence, 30 min; inhibition, % at 10 µM;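 active = inhibition of at least 40% at 10 µM in the primary screen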;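 note: plate controls were DMSO with enzyme for no effect and no enzyme wells for full effect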
mIAP activ: mouse IAP activation | muIAP, CDP-Star luminescence, 30 min; stronger effect = higher value; 1 = vehicle-only enzyme signal, 0 = enzyme-free wells | activation factor at 10 µM | 0.24% of 330,000 active | AID 2805;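 active = activation factor of at least 2 at 20 µM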
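System: mouse IAP enzyme. Reagent: CDP-Star chemiluminescent phosphatase substrate. Benchmarks: DMSO wells, no-enzyme wells. Times: 30 min enzyme-substrate-compound incubation at room temperature. Detection: luminescence from enzymatic CDP-Star hydrolysis. Doses: test compounds delivered from DMSO solution.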
bIAP act: increases bovine intestinal alkaline phosphatase activity | 0.17% of 200,000 active | purified bovine IAP, CDP-star luminescence, 30 min; stronger effect = higher value; fold of DMSO-control signal, blank-subtracted | activation factor at 20 µM;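 active = activation factor of 2 or more at 20 µM, a signal rise over negative controls twice the positive control's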
hIAP block: human IAP inhibition; P09923; purified IAP, CDP-Star luminescence, 30 min; inhibition, % at 10 µM; 0.12% of 330,000 active;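 active = inhibition reaching a set limit with compound at 10 µM in the primary screen, cut at about 35% in these data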;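 note: plate controls were DMSO wells with enzyme for no effect and no-enzyme buffer wells for full effect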
Target sequence (P09923 whole entry, looked up): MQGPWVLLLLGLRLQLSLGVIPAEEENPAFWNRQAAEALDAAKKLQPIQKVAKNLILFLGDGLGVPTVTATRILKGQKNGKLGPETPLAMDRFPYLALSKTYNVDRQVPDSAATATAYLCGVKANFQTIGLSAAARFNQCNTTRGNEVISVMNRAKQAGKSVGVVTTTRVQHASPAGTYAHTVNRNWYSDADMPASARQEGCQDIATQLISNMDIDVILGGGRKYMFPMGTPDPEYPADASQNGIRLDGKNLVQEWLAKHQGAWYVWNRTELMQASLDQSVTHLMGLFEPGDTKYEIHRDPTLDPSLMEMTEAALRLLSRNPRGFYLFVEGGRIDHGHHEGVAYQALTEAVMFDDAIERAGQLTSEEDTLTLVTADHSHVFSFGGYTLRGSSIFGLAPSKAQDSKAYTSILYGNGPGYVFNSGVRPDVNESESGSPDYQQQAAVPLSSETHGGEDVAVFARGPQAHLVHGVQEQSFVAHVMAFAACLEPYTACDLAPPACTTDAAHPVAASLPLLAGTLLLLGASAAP
bIAP inhibitor: blocks bovine intestinal alkaline phosphatase activity. purified bovine IAP, CDP-star luminescence, 30 min. inhibition, % at 20 µM. 190,000 tested, under 10 active;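 active = over 50% inhibition of intestinal alkaline phosphatase at 20 µM in the single-dose screen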
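System: purified bovine intestinal alkaline phosphatase (IAP) enzyme; Input: IAP diluted 1/65,000,000 in the well; Measured by: CDP-star luminescence signal; Compound dosing: 20 µM single dose; Incubation: 30 min reaction at room temperature.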
hIAP activ: human IAP activation. P09923. purified human IAP, CDP-Star luminescence, 30 min; stronger effect = higher value; 1 = vehicle-only enzyme, 0 = enzyme-free background. activation factor at 10 µM. 0.16% of 330,000 active;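 active = activation factor of the enzyme at least 2-fold when tested at 20 µM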
hIAP act confirm: human IAP activation confirmation; shares compounds with hIAP activ; purified IAP, CDP-Star luminescence, 30 min; stronger effect = lower value; activation (%Activity, negative = activation), % at 8.3 µM; 10% of 880 active; AID 434926;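 active = at least twofold enzyme activation in any of six single-dose repeats, which the averaged readout prints as negative percent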
* = called active by the depositor; nt = not tested or not shown.

SMILES	mIAP block	mIAP activ	bIAP act	hIAP block	bIAP inhibitor	hIAP activ	hIAP act confirm
Cc1cc(C)c(NC(=O)CN2CCN(c3ccccn3)CC2)c(C)c1	1	0.99	nt	-14	nt	1.1	nt
O=C(N1CCC(n2nc(-c3ccccc3)oc2=O)CC1)C1(c2ccc(Cl)cc2)CC1	3	0.97	nt	-28	nt	1.3	nt
Cn1c(=O)c2c(nc(N/N=C/c3cccs3)n2C)n(C)c1=O	-4	1	nt	-15	nt	1.1	nt
COc1ccc(C(=O)Nc2cccc3c2C(=O)NC3=O)cc1S(=O)(=O)N1CCOCC1	7	0.93	1.1	36*	-7	0.64	-85*
Cc1ccc(-c2[nH]ncc2C(=O)c2ccc(Br)cc2)c(O)c1	1	0.99	nt	-105	nt	2*	1
N#C/C(=N\Nc1ccc(S(=O)(=O)N2CCCCCC2)cc1)C(N)=S	15	0.85	0.9	37*	8	0.63	8
CCC(OC(=O)C1=Cc2ccccc2OC1)C(=O)NC1CCCC1 (configuration not stated)	3	0.97	0.9	66*	9	0.34	-53*
CCn1cnc2sc(C(=O)O)c(C)c2c1=O	-14	1.1	0.9	-290	12	3.9*	64
O=C(NN=Cc1ccc(O)cc1)c1ccccc1NS(=O)(=O)c1cccs1	-3	1	nt	-8	nt	1.1	nt
Cc1ccc(SC(C)C(=O)Nc2ncn[nH]2)cc1 (configuration not stated)	-16	1.2	1.5	-139	-52	2.4*	11
O=C1C=C(N2CCOCC2)c2ccccc2C1=O	-4	1	nt	45*	nt	0.55	3
COc1ccc(S(=O)(=O)N2CCOC2CNC(=O)C(=O)NCc2ccccc2Cl)cc1 (configuration not stated)	2	0.98	nt	0	nt	1	nt
O=C(NNC(=O)c1n[nH]c(=O)c2ccccc12)c1ccc(Br)cc1	15	0.85	nt	-113	nt	2.1*	-12
O=c1[nH]c(-c2ccccc2F)nc2c1sc(=S)n2Cc1ccccc1	11	0.89	0.6	-2	36	1	nt
CCN(CC)/C(=N\S(=O)(=O)c1ccc(F)cc1)c1ccccc1	2	0.98	nt	-2	nt	1	nt
C[C@@H](NC(=O)c1[nH]cnc1C(=O)Nc1ccon1)c1ccccc1	14	0.86	nt	-107	nt	2.1*	-80*
CC1(C)Oc2ccc3ccc(=O)oc3c2/C(=C/N)C1=O	7	0.93	1	-23	3	1.2	nt
Cc1cc(NC(=O)NC(=O)c2ccccc2F)no1	6	0.94	nt	23	nt	0.77	nt
COc1cccc(/C=N/Nc2ccc([N+](=O)[O-])cc2)c1O	14	0.86	nt	37*	nt	0.63	-19
CN(CCCC(=O)O)c1ccc(N=Nc2ccc([N+](=O)[O-])cc2)cc1	38	0.62	nt	47*	nt	0.53	24
COc1ccc(-n2cc(CNCCc3nc(C)cc(C)n3)c(-c3ccccc3Cl)n2)cc1	-5	1.1	1.2	4	-20	0.96	nt
Cc1cc(/C=N/NC(N)=S)c(O)c(/C=N/NC(N)=S)c1	19	0.81	nt	-178	nt	2.8*	-56
COc1cccc(NC(=O)Nc2cc(C)ccc2OC)c1	-26	1.3	1	25	2	0.75	nt
Cc1cc(NC(=O)c2ccc(N3C(=O)C4C5C=CC(C5)C4C3=O)cc2)no1 (configuration not stated)	8	0.92	0.9	-201	6	3*	-161*
CCCCNC(=O)CCC(=O)NNc1nc2ccccc2c2nc(C)nn12	22	0.78	0.8	-154	22	2.5*	8
SMILES	mIAP block	mIAP activ	bIAP act	hIAP block	bIAP inhibitor	hIAP activ	hIAP act confirm
O=C(Nc1ncn[nH]1)c1ccc(Cl)c(S(=O)(=O)N2CCCCCC2)c1	7	0.93	1.4	-137	-36	2.4*	-14
COc1ccc(CCNC(=O)COC(=O)CNS(=O)(=O)c2ccc(SC)c([N+](=O)[O-])c2)cc1	-11	1.1	nt	-7	nt	1.1	nt
CCOC(=O)c1ccc(N(CC(=O)NC2CCCCC2)C(=O)CNC(=O)c2ccco2)cc1	-11	1.1	nt	-10	nt	1.1	nt
Fc1ccc(N2CCN(Cc3c[nH]c4ccccc34)CC2)cc1	-1	1	nt	38*	nt	0.62	nt
CCn1c(C)nc2cc(C(=O)NNC(=S)Nc3ccc(Cl)cc3Cl)ccc21	-14	1.1	0.9	-114	7	2.1*	-44
CN1C(=O)/C(=C/c2cc(N=Nc3ccccc3)ccc2O)SC1=S	40*	0.6	0.7	46*	28	0.54	-54
Cc1nnc(SCC(=O)NCc2ccccc2)n1-c1ccccc1	-8	1.1	0.9	0	6	1	nt
N#C/C(=C/c1ccc(O)c(O)c1)c1nc2ccccc2[nH]1	36	0.64	nt	58*	nt	0.42	4
CC(C)(C)OC(=O)N[C@@H](C(=O)OC(C)(C)C)c1ccc(Br)cc1	-2	1	nt	17	nt	0.83	nt
COc1ccc(/C=C2\SC(=O)N(CC(=O)Nc3cccc(C)c3)C2=O)cc1O	14	0.86	nt	-31	nt	1.3	nt
O=C(NNC(=S)NC(=O)c1ccc(F)cc1)c1ccncc1	23	0.77	nt	-112	nt	2.1*	-56
CCCn1cnc2scc(-c3ccc(C)c(C)c3)c2c1=O	4	0.95	nt	0	nt	1	nt
Cc1nc2c3ccccc3nc(NNC(=O)CCC(=O)N3CCN(c4ccccc4)CC3)n2n1	8	0.92	nt	-128	nt	2.3*	-42
CCn1c2ccccc2c2cc(/C=N/n3c(-c4cc(C)[nH]n4)n[nH]c3=S)ccc21	-9	1.1	nt	-106	nt	2.1*	14
O=C(O)CCn1nnc(-c2cccs2)n1	-4	1	1	-103	0	2*	0
COc1ccc(NC(=O)CCN2CCN(S(=O)(=O)c3ccc(Br)cc3)CC2)cc1	4	0.96	nt	-15	nt	1.1	nt
Cc1ccccc1NS(=O)(=O)c1ccc(C(=O)N2CCN(S(=O)(=O)c3ccccc3)CC2)cc1	-1	1	nt	-1	nt	1	nt
CSCCC(NS(=O)(=O)c1ccc(C)cc1)C(=O)NNC(=O)c1csc(N2CCOCC2)n1 (configuration not stated)	32	0.68	nt	-103	nt	2*	48
Cc1ccc(NC(=O)CCS(=O)(=O)c2cc3c(cc2Cl)NC(=O)CO3)cc1	3	0.97	nt	37*	nt	0.63	-42
Cc1cc(NC(=O)CCN2CCCCC2)ccc1Br	-1	1	nt	-24	nt	1.2	nt
C1CCC(Nc2nc3nonc3nc2N2CCSCC2)C1	-3	1	1.1	37*	-9	0.63	-3
C=CCN1C(=O)/C(=C\C=C2\N(C)c3ccccc3C2(C)C)SC1=S	38	0.61	0.9	46*	14	0.54	-267*
CCCN1C(=O)/C(=C2/C=Cc3ccccc3N2CC)SC1=S	34	0.66	1	38*	4	0.62	6
O=C(CCNS(=O)(=O)c1ccccc1)NNC(=O)c1csc(N2CCOCC2)n1	19	0.81	nt	-91	nt	1.9	nt

Compound activity as filed in PubChem.
